These results are taken from the RNAGym collection of RNA variant scans (doi:10.1126/science.aae0568).

First the molecules themselves.
B1: tRNA (parent)
chain: GUUCCGUUGGCGUAAUGGUAACGCGUCUCCCUCCUAAGGAGAAGACUGCGGGUUCGAGUCCCGUACGGAACG

This sample holds only a part of the variants without activity.

Variants of B1 are the subject of the data set. In words: yeast fitness relative to wild type (ratio to wild type); higher = fitter; tRNA-Arg(CCU), competitive growth, 37 C, YPD. Put shortly: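 For this measurement, the tRNA-Arg(CCU) gene was varied by chemical synthesis at a 3% per-site mutation rate across 69 sites, and each variant was placed at the native genomic locus in Saccharomyces cerevisiae. The pooled strains went through a 24-hour competition in YPD at 37°C in six parallel replicates, with amplicons from start and end populations read by 100-nucleotide paired-end sequencing. Darwinian fitness relative to wild type followed from the change in each genotype's frequency. Genotypes needed ≥ 100 starting reads, and estimates < 0.5 were set to 0.5.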
For GGUCCGUUGGCGUAAUGGUAACGCGUCUCCCUCCUAAGGAGAAGACUGCGGGUUCGAGUCUCGUACGGAACG, the yeast fitness amounted to 0.88.

On to GUUCCGUUGGCGUAAAGGUAACGCGUCUCCCUCCUAAGGAGGAGACUGCGGGUUCGAGUCCCGUACGGAACG, for which the yeast fitness stood at 0.749. On to GUUCCGUUGGCGUAGUGGUAACGCGUCUCCUUCCUAAGGAGUAGACUGCGGGUUCGAGUCCCGUACGGAUCG, for which the yeast fitness came to 0.602.

In the case of GUUUCGUUGGCGUAAUGGUAACGCGUCUCCCUCCUAAGGAGAAGACUGCGGCUUCGAGUCCCGUACCGAACG, the yeast fitness is at most 0.5.

GUUCGGUUGGCGUAAUGGUAACGCGUCUCCCUCCUAAGGAGAAGACUGCGGGUUCGAGUCUCGUACGGAGCG: the yeast fitness amounted to 0.707.

On to GUUCCGUUCGCGUAAUGGUAACGCGUCUCCCUCCUAAGGAGAAGUCUGCGGGUUGGAGUCCCGUACGGAACG, for which the yeast fitness came to 0.533. For the variant GUUCCGGUGGCGUAAUGGUAACGCGUCUCCCUCCUAAGGAGUAGACUGCGGGUUCGAGUCCCGUACGGAACG, the yeast fitness is 0.683. As for GUUCCGUUGGCGUAAUGGUAACGCGAGUCCGUCCUAACGAGAAGACUGCGGGUUCGAGUCCCGUACGGAACG, the figure is at most 0.5; as for GUUCCGUUGGCGUAAUGGUAACGCGUCUCACUCGUAAGGAGAAGACUGCGGGUUCGAGUCCCGUUCGGAACG, at most 0.5. As for GUUCCGUUGGCGUAAUGGUAACGCGUCUCCUUCCUAAGGAGAAGAUUGCGGGUUCGAGUCCCGUACGGAACG, the figure is 1.02; as for GUUCCGUUGGCGUAAUGGUAACGCGUCUCCCUCAUAAGGAGAAGACUGCGGGUUAGAGUCCCGUACGGAACG, 0.566. As for GUUCCGUUGGCGUAAUGGUGACGCGUCUCCCUCCUAAGGAGAAGACUGCUGGUUCGAGUCCCGUACGGAACG, the yeast fitness turned out to be 0.831.

Consider GUUCCGUUGGCGUAAUGGUAACGCGUAUCCGUCCUAAGGAGAAGAUUGCGGGUUCGAGUCCCGUACGGAACG, for which the yeast fitness was found to be 0.621. As to GUUCCGUUGGCGUAAUGGUAACGCGUCUCCGUCCUAAGGAGAAGACUGCGGGUUCAAGCCCCGUCCGGAGCG, the yeast fitness is at most 0.5. As for GUGCAGUUGGCGUAAUGGUAACGCGUCUCCCUCCUAAGGAGAAGACUGCGGGUUCGAGUCCCGUACGGAACG, the figure is 0.779; as for GUUUCGUUGGCGUUAUGGUAACGGGUCUCUCUCCUAAGGAGAAGACUGCGGGUUCGAGUGCUGUACGGAACG, 0.663; as for GUUCCGUUGGCGUAAUGGUAACGCGUCUGCCUGCUAAGGAGAAGACUGUGGGUUCGAGUCCCGUACGGAACG, 0.536. As for GUUCCGUAGGCGUAAUGGUAACGCGUCUCCCUCCGAAGGAGAAGACUGCGGGUUCGAGUCCCGUACGGAACG, the figure is at most 0.5; as for GUUCCCUUGGUGUAAUGGUAACGAGUCUCCCUCCUAAGGAGAAGACUGCGGGUUCGAGUCCCGUACGGAACG, at most 0.5; as for GUUCCGUUGCCGCAAUGGUAACGCGUCUCCCGCCUAAGGAGAAGACUGCGGGUUCGAGUCCCGUACGGAACG, at most 0.5. GUUCCGUUGGCGUAAUGGUAACGCGUCUCCCUCCUAAGGAGAAGACUGCGGGUUCGAAUCCUGUACGGAACG: the yeast fitness was 1.07. Consider GUUCCGUUGGCGUGAUGGUAACGCGUCUCCGUCCUAUGGAGAAGACUGCGGGUUCGAGUCCCGUUCGGAACG, for which the yeast fitness was determined as 0.529.

As to GUUCCAUUGGCGUAAUGGUAACGCGUCUCCCUCCUAAGGAGAAAAAUGCGGAUUCGAGUCCCGUACGGAACG, the yeast fitness is 0.629. With GUUCCGUUGGCGUAAUGGUAACGCGUCAUCCUCCUAAGGAGAAGCCUGCGGGUUCGAGUCCCGUACGGAACG, the yeast fitness worked out at 0.522. As for GUUCCGGUGGCGUAAUGGUAACGCGUCUCCCACCUAAGGAGAAGACUGCGGGUUCGAGUCGCGUACGGAACG, the figure is at most 0.5. As for GUUCCGUUGGCGUAAUGGUAAACCGUCUCCCUCUUGAGGUGAAGACUGCGGGUUCGAGUCCCAUACGGAACG, the figure is at most 0.5; as for GUUCCGUUGGCGUAGUGGUAACGCGUCUCCCUGCUAAGCAGAAGACUGCGGGUUCGAGUCCCGUACGGAACG, at most 0.5; as for GUUCCGUUGGCGUAAUGGUAACGCGUCUCCCUCCUAAGCAGGUGACUGCGGGUUCGAGUCCUGUACGGUACG, at most 0.5. GUUCCGCUGGCGUAAUGGUAACGCGUCUCCCUCCUAAGGAGAAGACUGCGGGUUCGAGUCCCGUACAGCACG: the yeast fitness came to 0.534.

Consider GUUCCGUUGGCGUUAUGGUAACGCGUCUCCCUCCUAUGGAGAAGACUGCGGGUUCGAGACCCGUACGGAACG, for which the yeast fitness is at most 0.5. Regarding GUUCCGUUGGCGUAUUGGUAACCCGUCUCCCUCCUAAGGUGAAGACUGCGGGUUCGAGUCCCCUACGGAACG, the yeast fitness was at most 0.5.

Consider GUUCCGUUGGCGUAAUCGUAUCGCGUCUCCCUGCUAAAGAGAAGACUGCGGAUUCGAGUCCCGUACGGAACG, for which the yeast fitness was at most 0.5. As to GCUCCGUUGGCGUAAUGGUAACGCGUAUCCCUCCUAAGGAGAAGACUGCGGGUUCGAGUCCCGUACGGCACG, the yeast fitness was at most 0.5. On to GCUCCGUUGGCGUAAUGGUAACGCGUCUCCCUCCUAAGGAGAAGACUGCGGAUUCGAGUCCCGUACGGAACG, for which the yeast fitness came to 0.75.

For the variant GUUCCGGUGGCGUAAUGGUAACGCGUCUCACUCCUAAGGAGAAGACUGCGGGUUCGAGUCCCGUACGGAACG, the yeast fitness is 0.721. As for GUUCCGUUGGCGUAAUGGUAACGCGUCUCGCUCCUAAGGAGACGACUGCGGGUUCGAGUGCCGUACGGAACG, the figure is at most 0.5. For GUUCCGUUGGCGUAAUGGUAACGAGUCUCCCUCCUAAGCAGAAGACUGCGGGUUCGUGUCCCGUACGGACCG, the yeast fitness is at most 0.5.

Turning to GUUCCGUUGGCGUAAUGGUAACGCGUUUCCCUCCUAAGGAGAAGAUUACGGGUUCGAGUCCCGUACGGAACG, the yeast fitness was 0.888. Consider GUUCCGUUGGCGUAAUGGUAAAGCGUCUCCCUCCUAAGGAGAAGACUGCGCGUUCGAGUUCCGUACGGAACG, for which the yeast fitness is at most 0.5. As for GUUCCGUUGGCGUAAUGGUACCGCGUCUCCCUCCUAAGGAGAAGACUGCGGAUUCGAGUCCCGUACGGAACG, the figure is 0.636; as for GUUCCGUUGGCGUAAUGGUAACGCGUCUCCCUCAUAAGGAGAAGACUGCGGGUUCGAGUCCCGAACGGAACG, 0.783; as for GUUCCGUUGACGUAAUGGUAACGCGUCUCCCUCCUAAGGAGAGGACUGCAGGUUCGAGUCCCGUACGGAACG, 0.573.

As to GUUCCGUUGGCGUAAUGGUAACGCGUUUCCCUCCUAAGGAGAAGACUGCGGGUUCGAGUCCAGUAUGGAACG, the yeast fitness is at most 0.5. As for GUUCCGUUGGCGUCCUGGUAACGCGUCUCCCUCCUAAGGAGAAGACUGCGGGUUCGAGUCCCGUACGGAACG, the yeast fitness amounted to 0.518. In the case of GUUCCGUUGGCAUAAUGGUAACGCGUCUACCUCCUAAGGAGUAGAUUGCGGGUUACAGUCCCGUACGGAACG, the yeast fitness is at most 0.5. For the variant GUUCCGUUGGCGUAAUGGUAACGCGUCUCCCUCCUAAGGAGAAGACUGCGGGUUCGAGUCCCGUCCGGGACG, the yeast fitness came out at 0.939. As for GUUCUGUUGGCCUAAUGGUACCGAGUCUCCCUCCUAAGGACAAGACUGCAGGAUCGAGUCCCGUACGGAACG, the figure is at most 0.5; as for GUUCCGUUGGCGUAAUGGUAACGCGUCUCCCUCCUAAGGAGCAGACUGCGGGUUAGAGCCCCGUACGGAACG, 0.661. Regarding GUUCCGUUGGCGUAAUGGUAACGCGUCUCCCUCCUAAGGAGAAGACUCCGGGUUCGAGUCCCAUACGGAACG, the yeast fitness was 0.877. GUUCCGUUGGCGCAAUGGUAACGCGUCUCCCUCCUAAGGAGAAGACUGCGGAUUCGAGUCCCGUACGGAACG: the yeast fitness was 0.735.

Turning to GUCCCGUUGGCGUAAUGGUAACGCGUAUCCGUCCUAAGGAGAAGACUGCGGGUUCGAGUCCCGUACGGAACG, the yeast fitness worked out at 0.604.

In the case of GUUCCGUUGGCGUAAUGGUGACGCGUCUCCCUCCUAAGGAGAAGACUGCGGGUUCGAGUCCCGUUCGGCACG, the yeast fitness is at most 0.5. For the variant GUUCCGUUGGCGUAAUGGUAACGCGUCUCCCUCCUAAAGAGAAGACCACGGGUUCGAGUCCCGUACGGAACG, the yeast fitness amounted to 0.542. Regarding GUUCCGUUGGCGUAAUGGUAAGGCGUCUGCCUCCUAAGGAGGAGAUUGCGGGUUCGAGUCCCGUACGGAUCG, the yeast fitness was at most 0.5. As to GUUCCGUUGGGGUGAUGGUAACGCGUCUCCCUCCUAAGGAGAAGACUGCGGGUUCGAGUCCCAUAUGGAACG, the yeast fitness is at most 0.5.

As to GUUCCGUUGGCGUAAUGGUAACCCGUCUCCCUCCUAAGGAGAAGACUGCGGGAUUGAGUCCCGUACGGAACG, the yeast fitness stood at 0.563.

Take GUUCCGUUGGGGUAAUGGUAACGCGUCUCCCUCCUAAGGAGAAGACUGCGGGUUAGAGUCCCAUACGGAACG: the yeast fitness came to 0.553. With GUUCCGUUGGCGUACUGGUAACGCGUCUCCCCCCUAAGGAGAAGACUGCGGGUUCGAGUCCCGUACGGAACG, the yeast fitness came to 0.767. As to GUUCCGUUAGCGUAAUGGUAACGCGUCUCCCUCCUAAGGAGAAGUCUGCGGGUUCGAGUCCCGUACGGAACG, the yeast fitness worked out at 0.86. As for GUUCCGUCGGCGAAAUGGUAACGCGUCUCCCUCCUAAGGAGAAGACUGCGGGUUCGAGUCCCGUACUGAACG, the yeast fitness was determined as 0.626. As for GUUCCGUUGGCGUAAUGGUAACGGGUCUGCCUACUAAGGAGAAGACUACGGGUUGGAGUCCCGUACGGAACG, the figure is at most 0.5; as for GUUCUGUUGGCGUAAUGGUAACGCGUCUCCCUCCUAAGGAGAAGACUGCGGGUUCGGGUCCCGUACGGAACG, 0.807. As for GUUCGGUUGGCGUAAUGGUAACGCGCCUCCCUCCUAAGGAGAAAACUGCGGGUUCGAGUCCAGUACGGAACG, the figure is at most 0.5; as for GUUCCGUUGGCGUAUUGGUAACGCGUCUCCCUCCUGAGGAGAAGACUGCGGGUUCGAGUCCCGUACGGAACG, 0.665. As for GUUCCGUUGGCGUAAUGGUAUCGCGUGUCCCUGCUAAGGAGAAGACUGCGGGUUCGAGUGCCGUACGGAACG, the yeast fitness stood at 0.52. Take GUUCCGUGGGCGUGAUGAUAACGCGUCUCCCUCCUAAGGAGAAGACAGCGGGUUGGAGUCCCGUACGGAACG: the yeast fitness was at most 0.5.

Consider GUUCCGUUGGCGUAAUGGUAACGCGUCUCCCUCCUAAGGAGAAGAUUGCGGGUUCGAGUCCCGCACGGAACG, for which the yeast fitness came out at 1.01. With GUUCCGUUGGCGUAAUGGUAACACGUCUCCCUCCUAAGGAGAAGACUGAGGGUUCGAGCCCUGUUCGGAACG, the yeast fitness is at most 0.5. Regarding GUUCGGUUGGCGUAAUGGUAACGCGUCUCCCUCCCAAGGAGAAGACUCCGGGUUCGAGUCCCGUACGGAACG, the yeast fitness is 0.571. As for GUUCCGUUGGCGUAAUGGUAACGCGUGUCCGUCCUAAGGAGAAGACUGCGGGUUCGAGCCCCGUACGGAACG, the figure is 0.604; as for GUUCCGUUCGCGUAAUGGUGACGCGUCUCCCUCCCGAGGAGAAGACUGCGGGUUCGAGACCCGUAGGGAACG, at most 0.5.

GUUCCGAUGGCGUAAUGGUAACGCGUCGCACUCCUAAGGAGAAGACUGCGGAUUCGAGUCCCGUACGGUACG: the yeast fitness was 0.607. On to GUUCCGAUGGCGUAAUGGUAACGUGUCUCUGUCCUAAGGAGAAGACUGCGGGUUCGGGUCCCGUACGGAACG, for which the yeast fitness is at most 0.5. Consider GUUCCGUUGGCGUGAUGGUAACGCGUCUCCCUCCUAAGGAGAAGAUUGCCGGUUUGUGUCCGGUACGGAACG, for which the yeast fitness stood at 0.571. As for GUUCCGUUGGCGUAAGGGGAACGCGUCUCCCUUCUAAGGCAACGACUGCGGGUUCGAGUCGCGUACGGAACG, the yeast fitness was at most 0.5.
